The text below walks through data of ChEMBL document CHEMBL3817826, “H2S-Donating Doxorubicins May Overcome Cardiotoxicity and Multidrug Resistance” (J Med Chem, 2016).

The subject of data set [1] is U2OS. As to the kind of experiment: Induction of intracellular ROS accumulation in human U2OS/DX580 cells at 5 uM incubated for 24 hrs by DCFDA-AM probe-based fluorimetrical analysis relative to control. Format: functional, cell-based. The procedure, abridged:
(§1)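 After 24 h at 5 μM, 1×10^6 cells in 0.5 mL PBS were loaded with 5 μM DCFDA-AM for 30 min at 37 °C, spun and resuspended. Fluorescence read at ex 492/em 517 nm, expressed as nmol ROS/mg cell protein. Duplicate, n = 3, mean ± SD.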

Data set [2] is described as follows: Drug uptake in human U2OS/DX30 cells at 5 uM incubated for 24 hrs by fluorimetrical analysis. In kind it is ADME, cell-based. The method, boiled down:
(§2)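 Intracellular drug measured after 24 h exposure to 5 μM. Cell lysates read fluorimetrically at ex 475/em 553 nm with cell-free blank subtracted. Converted by calibration curve to nmol drug/mg cell protein. Duplicate, n = 3, mean ± SD.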

Data set [3] has as its system U2OS. Put plainly: Cytotoxicity in human U2OS/DX580 cells at 5 uM incubated for 24 hrs by LDH release-based spectrofluorimetrical analysis. In kind it is functional, cell-based. The procedure, abridged: (§3)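 Cells exposed 24 h to 5 μM drug in DMEM with 10% FBS at 37 °C, 5% CO2. Medium spun 12,000 × g 5 min. Cells sonicated in 82.3 mM triethanolamine phosphate-HCl pH 7.6. LDH in medium and lysate followed 6 min at 340 nm. Extracellular LDH reported as % of total dish activity, duplicate, n = 3, mean ± SD.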
Background: LDH leaks from cells whose membrane has failed.

Data set [4] is described as follows: Drug uptake in human U2OS/DX100 cells at 5 uM incubated for 24 hrs by fluorimetrical analysis. Format: ADME, cell-based. The method, boiled down:
as §2

Data set [5] concerns U2OS. As to the kind of experiment: Cytotoxicity in human U2OS/DX30 cells at 5 uM incubated for 24 hrs by LDH release-based spectrofluorimetrical analysis. In kind it is functional, cell-based. The method, boiled down:
as §3

The subject of data set [6] is U2OS. As to the kind of experiment: Cytotoxicity in human U2OS/DX100 cells at 5 uM incubated for 24 hrs by LDH release-based spectrofluorimetrical analysis. In kind it is functional, cell-based. The method, boiled down: as §3
Data set [7] concerns H9c2. Put plainly: Cytotoxicity in rat H9c2 cells at 5 uM incubated for 24 hrs by LDH release-based spectrofluorimetrical analysis relative to control. In kind it is cell-based. As to conditions: h9c2, 24 h. The method, boiled down: as §3
Data set [8] relates to H9c2. Put plainly: Cytotoxicity in rat H9c2 cells assessed as intracellular ROS accumulation at 5 uM incubated for 24 hrs in presence of hydroxocobalamin by DCFDA-AM probe-based fluorimetrical analysis relative to control. Format: cell-based. As to conditions: h9c2, 24 h. The method, boiled down: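 H9c2 cells held 24 h with 5 μM drug plus 100 μM hydroxocobalamin, then loaded with 5 μM DCFDA-AM for 30 min at 37 °C. Fluorescence read at 492/517 nm, expressed as nmol ROS/mg protein. Duplicate, n = 3.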

In data set [9] the test system is H9c2. As to the kind of experiment: Cytotoxicity in rat H9c2 cells at 5 uM incubated for 24 hrs in presence of NAC by LDH release-based spectrofluorimetrical analysis relative to control. Conditions: h9c2, 24 h. In kind it is cell-based.
Data set [10] relates to U2OS. As to the kind of experiment: Activity at PgP in human […] cells assessed as Vmax measured per mg of protein incubated for 20 mins by fluorimetrical analysis. Format: cell-based. The method, boiled down: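 U-2OS/DX580 cells exposed 20 min to 0-50 μM drug, washed, intracellular doxorubicin read fluorimetrically; parallel dishes left a further 10 min at 37 °C before reading. Efflux rate (difference, nmol extruded/min/mg cell protein) plotted against initial concentration; Vmax and Km fitted. Means ± SD, n = 3.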

Data set [11] has as its system H9c2. As to the kind of experiment: Cytotoxicity in rat H9c2 cells assessed as intracellular ROS accumulation at 5 uM incubated for 24 hrs by DCFDA-AM probe-based fluorimetrical analysis relative to control. In kind it is cell-based. As to conditions: h9c2, 24 h. The procedure, abridged: as §1
The nature of data set [12]: Drug uptake in human U2OS/DX580 cells at 5 uM incubated for 24 hrs by fluorimetrical analysis. Format: ADME, cell-based. The method, boiled down: as §2
For data set [13], the system named is U2OS. Put plainly: Induction of intracellular ROS accumulation in human U2OS/DX30 cells at 5 uM incubated for 24 hrs by DCFDA-AM probe-based fluorimetrical analysis relative to control. In kind it is functional, cell-based. The method, boiled down:
as §1

The target in data set [14] is DNA topoisomerase 2-alpha (Homo sapiens) (UniProt P11388). Put plainly: Inhibition of human topoisomerase 2-mediated DNA cleavage at 5 uM using supercoiled pHOT1 plasmid as substrate by agarose gel electrophoresis.
Chain of DNA topoisomerase 2-alpha (Homo sapiens) (P11388 whole entry): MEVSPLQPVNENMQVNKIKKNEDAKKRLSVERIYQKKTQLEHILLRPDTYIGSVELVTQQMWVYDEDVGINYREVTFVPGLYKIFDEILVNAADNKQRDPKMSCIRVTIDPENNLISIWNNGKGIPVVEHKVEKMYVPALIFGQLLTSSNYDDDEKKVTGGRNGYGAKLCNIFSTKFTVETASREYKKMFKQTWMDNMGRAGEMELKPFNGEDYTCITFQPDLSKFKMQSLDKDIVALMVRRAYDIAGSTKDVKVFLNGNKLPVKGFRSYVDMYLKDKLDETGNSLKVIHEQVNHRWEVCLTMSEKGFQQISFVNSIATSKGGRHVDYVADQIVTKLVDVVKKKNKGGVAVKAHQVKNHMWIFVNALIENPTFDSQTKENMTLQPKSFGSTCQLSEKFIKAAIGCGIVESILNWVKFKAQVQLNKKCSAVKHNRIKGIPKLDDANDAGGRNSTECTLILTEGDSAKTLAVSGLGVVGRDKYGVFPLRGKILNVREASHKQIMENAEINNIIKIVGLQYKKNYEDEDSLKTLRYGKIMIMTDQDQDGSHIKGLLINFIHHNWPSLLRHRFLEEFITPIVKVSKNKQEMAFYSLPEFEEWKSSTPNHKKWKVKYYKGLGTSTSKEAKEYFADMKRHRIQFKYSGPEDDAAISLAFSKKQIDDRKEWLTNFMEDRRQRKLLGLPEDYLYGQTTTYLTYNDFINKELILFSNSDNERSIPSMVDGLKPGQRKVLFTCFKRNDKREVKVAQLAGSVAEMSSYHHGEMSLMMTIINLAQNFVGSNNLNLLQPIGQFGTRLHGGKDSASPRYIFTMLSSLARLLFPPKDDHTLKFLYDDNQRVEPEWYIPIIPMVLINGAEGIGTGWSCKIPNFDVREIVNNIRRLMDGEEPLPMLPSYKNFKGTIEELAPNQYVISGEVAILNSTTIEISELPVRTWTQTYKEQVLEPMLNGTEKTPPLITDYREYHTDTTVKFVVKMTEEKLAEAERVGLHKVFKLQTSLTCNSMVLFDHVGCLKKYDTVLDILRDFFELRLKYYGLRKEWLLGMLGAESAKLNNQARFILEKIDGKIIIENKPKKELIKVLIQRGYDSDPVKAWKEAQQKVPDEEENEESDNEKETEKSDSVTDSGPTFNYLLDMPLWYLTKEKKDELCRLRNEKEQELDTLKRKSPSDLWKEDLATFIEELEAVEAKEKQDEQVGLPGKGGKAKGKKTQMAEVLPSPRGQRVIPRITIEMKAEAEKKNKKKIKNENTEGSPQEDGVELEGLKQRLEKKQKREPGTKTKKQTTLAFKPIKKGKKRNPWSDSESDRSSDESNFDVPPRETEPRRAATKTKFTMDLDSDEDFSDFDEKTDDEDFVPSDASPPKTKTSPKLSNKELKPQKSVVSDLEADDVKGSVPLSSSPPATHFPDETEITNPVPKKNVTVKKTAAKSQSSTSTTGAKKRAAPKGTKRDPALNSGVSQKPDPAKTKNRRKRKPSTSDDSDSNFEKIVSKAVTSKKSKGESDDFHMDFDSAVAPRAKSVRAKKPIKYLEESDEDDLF
For data set [15], the system named is U2OS. Put plainly: Induction of intracellular ROS accumulation in human U2OS cells at 5 uM incubated for 24 hrs by DCFDA-AM probe-based fluorimetrical analysis relative to control. Format: functional, cell-based. The procedure, abridged:
as §1

In data set [16] the test system is H9c2. Put plainly: Cytotoxicity in rat H9c2 cells assessed as reduction in ROS level at 5 uM incubated for 24 hrs in presence of NAC by DCFDA-AM probe-based fluorimetrical analysis. Format: cell-based. Conditions: h9c2, 24 h.
In data set [17] the test system is U2OS. As to the kind of experiment: Induction of intracellular ROS accumulation in human U2OS/DX100 cells at 5 uM incubated for 24 hrs by DCFDA-AM probe-based fluorimetrical analysis relative to control. In kind it is functional, cell-based. The procedure, abridged:
as §1

The test system of data set [18] is H9c2. Put plainly: Cytotoxicity in rat H9c2 cells […] at 5 uM incubated for 24 hrs in presence of dexrazoxane by LDH release-based spectrofluorimetrical analysis relative to control. Conditions: h9c2, 24 h. Format: cell-based.
Data set [19] deals with H9c2. As to the kind of experiment: Drug uptake in rat H9c2 cells at 5 uM incubated for 24 hrs by fluorimetrical analysis. As to conditions: h9c2, 24 h. In kind it is ADME, cell-based. The method, boiled down:
as §2

By Vmax is commonly meant the rate approached at saturating substrate.

Active and inactive are the calls of the source. No cut-off for these calls is given here.

Consider `COc1cccc2c1C(=O)c1c(O)c3c(c(O)c1C2=O)C[C@@](O)(C(=O)CO)C[C@@H]3O[C@H]1C[C@H](N)[C@H](O)[C@H](C)O1.Cl` [DOXORUBICIN HYDROCHLORIDE], for which the result with U2OS [1], in the data set on U2OS [3], in the data set with U2OS [5], in the data set with U2OS [6], in the data set on U2OS [13] and in the data set on U2OS [17] was inactive. The Drug uptake entry was “Not Active” in data set [2], “Not Active” in data set [4], “Not Active” in [12] and “Active” in the data set on H9c2 [19]. In addition, the Activity result was “Toxic” in the data set with H9c2 [7]; “Toxic” in the data set on H9c2 [8]; “Non-toxic” with H9c2 [9]; “Toxic” in the data set with H9c2 [11]; “Non-toxic” in the data set on H9c2 [16]; “Toxic” with H9c2 [18]. The Vmax in the data set with U2OS [10] came to 24.1 nmol/min/mg. For the same compound, the inhibition result in data set [14] is “inactive”. Also, the outcome with U2OS [15] was Active.
